According to PubChem BioAssay:
Inconclusive results are not listed.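 Rule for the calls, unless noted: active = inhibition over a set limit, the all-compound mean plus 3 SD, in both replicate runs; inconclusive = over that limit in just one replicate run; inactive = at or under that limit in both runs.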

Columns and labels:
[1] = S. cerevisiae growth inhibition in permissive medium (OD615), pilot counter-assay for S. cerevisiae lifespan shortening project, permissive growth control (AID 705;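 active = growth inhibition above 25% in both replicates, a cutoff set 3 SD above the mean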); conditions: OD615, 24 h, at 10 µM, stronger effect = higher value
Outline: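 System – S. cerevisiae with engineered DeaD lifespan system · Buffer or medium – SC raffinose/galactose permissive medium · Schedule – cells pre-grown 4 h, then 24 h compound exposure, 30 °C humidified · Technique – culture turbidity as optical density at 615 nm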

[2] = S. cerevisiae growth inhibition in restrictive medium, OD615, pilot screen, restrictive growth control, yeast lifespan reduction project (AID 706;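 active = growth inhibition above a set limit, 3 SD over mean compound inhibition, in both replicates, cut at about 43% in these data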;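 note: modified DeaD lifespan yeast strain shifted to restrictive glucose medium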); conditions: OD615, 48 h, at 10 µM, stronger effect = higher value
Outline: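 Material: engineered S. cerevisiae DeaD strain / Medium: glucose-based CSMM-D restrictive medium / Compound: single dose of 10 µM compound final, 0.25% DMSO / Timing: 4 h pre-incubation, 48 h exposure at 30 °C / Technique: OD615 absorbance reading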

[3] = doxorubicin toxicity protection in MRP-1 cells – H69AR cells, CellTiter-Glo, duplicate, MRP-1 activator project, pilot screen (AID 807;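 active = viability increase at or above a cutoff of the median across tested compounds plus 3 SD, cut at about 8.5% in these data, passing the limit was not always enough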;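 note: compound pretreatment 18-22 h then 72 h combined with doxorubicin; 0% = doxorubicin alone and 100% = vehicle without doxorubicin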); conditions: H69AR viability with doxorubicin, CellTiter-Glo luminescence; at 10 µM; stronger effect = higher value
[4] = viability of HCT116 without oncogenic beta-catenin – human colon tumor cells, pilot screen (AID 823;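 active = cell viability at or below a set limit in both duplicate runs, the limit being the all-compound median minus 4 SD, cut at about 23% in these data, passing the limit was not always enough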;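 note: 0% = wells killed by 20 µM Hyamine and 100% = untreated DMSO cell wells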); conditions: HCT116 beta-catenin knockout viability, CellTiter-Glo, 60 h; at 10 µM; stronger effect = lower value
[5] = viability of PTEN-null HCT116 cells – cell-based, HCT116 clonal line, CellTiter-Glo, pilot screen (AID 824;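 active = viability at or below 27.92% in each of two runs, the all-compound median minus 4 SD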;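 note: 0% = 20 µM Hyamine control and 100% = vehicle cell control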); conditions: HCT116 PTEN-deleted viability, 60 h, at 10 µM, stronger effect = lower value
[6] = RAM pathway blockade in budding yeast – dse1pr::URA3 reporter, 5-FOA selection, pilot screen (AID 869);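 note: 0% = DMSO wells with no growth and 100% = 10 µM 1-NA-PP1 with full growth; RAM network block rescues cells from 5-FOA so hits raise OD615 growth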; conditions: S. cerevisiae dse1pr::URA3 5-FOA growth, OD615, 2 d; at 10 µM; stronger effect = higher value; strain carries analog-sensitive mutant Cbk1 kinase
[7] = RAM signaling pathway blockade in yeast – S. cerevisiae, Pdr1DBD-CYC8 efflux-inhibited sensitized strain, primary screen (AID 1298;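 active = RAM network inhibition above 8.4% in each of two replicates, 3 SD over the compound average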;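 note: 0% = DMSO untreated cells without growth and 100% = 10 µM 1-NA-PP1 full growth; higher means more yeast growth rescued from 5-FOA killing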); conditions: S. cerevisiae cbk1-as DSE1-URA3 strain, 5-FOA growth OD615, 2 d; at 50 µM; stronger effect = higher value

CCOC(=O)c1cnn(CC2CCCCC2)c1N
inactive: growth inhibition [1] 0.805% | growth inhibition [2] 1.77% | viability increase [3] -0.78% | viability [4] 92.4% | viability [5] 94.4% | inhibition [6] 0.96% | RAM network inhibition [7] -0.52%

COc1ccc(C(c2sc3ncnn3c2O)N2CCN(c3ccccc3F)CC2)cc1OC (configuration not stated)
inactive: growth inhibition [1] 0.27% | growth inhibition [2] 11.7% | viability increase [3] 1.69% | viability [4] 103% | viability [5] 92% | inhibition [6] 1.3% | RAM network inhibition [7] 1.06%

COc1ccc(OC)c(CCNC(=O)CN2C(=O)CC(C)(C)S(=O)(=O)c3ccccc32)c1
inactive: growth inhibition [1] -4.35% | growth inhibition [2] -14.1% | viability increase [3] -2.6% | viability [4] 101% | viability [5] 92.3% | inhibition [6] -0.045% | RAM network inhibition [7] 2.76%

Cc1cc(C)cc(Nc2cc(C)nc3nc(C)nn23)c1
inactive: growth inhibition [1] -3.56% | growth inhibition [2] 11.6% | viability increase [3] -2.41% | viability [4] 95.9% | viability [5] 90.8% | inhibition [6] 1.87% | RAM network inhibition [7] -0.26%

CCOc1cccc(=O)c2c(C)n(Cc3ccco3)c(C)c12
inactive: growth inhibition [1] -12.4% | growth inhibition [2] -8% | viability increase [3] -3.8% | viability [4] 92.1% | viability [5] 84.9% | inhibition [6] 0.975% | RAM network inhibition [7] -0.46%

Brc1ccc(-c2nnc(-c3ccccc3Br)o2)cc1
inactive: growth inhibition [1] 0.385% | growth inhibition [2] -1.09% | viability increase [3] -1.12% | viability [4] 87.9% | viability [5] 79.2% | inhibition [6] 2.09% | RAM network inhibition [7] 11.3%

Cc1nn(-c2ccccc2)c(C)c1C(=O)OCC(=O)Nc1ccc2c(c1)OCO2
inactive: growth inhibition [1] -15.6% | growth inhibition [2] -15.7% | viability increase [3] -0.97% | viability [4] 95.3% | viability [5] 92.9% | inhibition [6] 3.68% | RAM network inhibition [7] 3.09%

CC(=O)c1ccc(C(=O)Nc2ccc(N3CCOCC3)cc2)cc1
inactive: growth inhibition [1] -0.45% | growth inhibition [2] 2.98% | viability increase [3] 3.45% | viability [4] 98.5% | viability [5] 99.6% | inhibition [6] 0.45% | RAM network inhibition [7] 2.61%

CN1CCN(C(=O)c2ccc3c(c2)N(Cc2ccc(Cl)cc2)C(=O)c2ccccc2S3=O)CC1 (configuration not stated)
inactive: growth inhibition [1] -0.89% | growth inhibition [2] -13.2% | viability increase [3] -4.61% | viability [4] 80.3% | viability [5] 83% | inhibition [6] 0.215% | RAM network inhibition [7] 1.3%

COc1ccc(N=C2SC(C(=O)O)CC(=O)N2C)cc1 (configuration not stated)
inactive: growth inhibition [1] -5.94% | growth inhibition [2] 7.82% | viability increase [3] -0.87% | viability [4] 98.1% | viability [5] 101% | inhibition [6] 0.35% | RAM network inhibition [7] 3.61%

O=C(NCCN1CCc2ccccc2C1)Nc1ccc(F)cc1
inactive: growth inhibition [1] -4.88% | growth inhibition [2] -2.83% | viability increase [3] -3.99% | viability [4] 105% | viability [5] 100% | inhibition [6] 2.19% | RAM network inhibition [7] 2.62%

COc1ccc(-c2nnc(SCC(=O)NC(C)C)n2CC2CCCO2)cc1OC (configuration not stated)
inactive: growth inhibition [1] 1.07% | growth inhibition [2] -3.87% | viability increase [3] 0.35% | viability [4] 103% | viability [5] 98.3% | inhibition [6] 1.69% | RAM network inhibition [7] -0.58%

CCOC(=O)C1CCCN(C(=O)c2cn(C)c3ccc(S(=O)(=O)N(C)C)cc3c2=O)C1 (configuration not stated)
inactive: growth inhibition [1] -5.1% | growth inhibition [2] -1.87% | viability increase [3] 0.59% | viability [4] 97.8% | viability [5] 105% | inhibition [6] 0.48% | RAM network inhibition [7] 6.85%

CCC(C)NC(=O)c1ccccc1NC(=O)CN1C(=O)c2ccccc2S1(=O)=O (configuration not stated)
inactive: growth inhibition [1] -17.3% | growth inhibition [2] -18.6% | viability increase [3] 0.23% | viability [4] 105% | viability [5] 95.2% | inhibition [6] 1.33% | RAM network inhibition [7] 5.02%

COc1ccc(CN=CC2=C(O)CNC2=O)cc1OC
inactive: growth inhibition [1] -12% | growth inhibition [2] -8.51% | viability increase [3] -0.57% | viability [4] 99.8% | viability [5] 103% | inhibition [6] 1.47% | RAM network inhibition [7] 5.81%

O=C(CCSCCc1ccccn1)Nc1nccs1
inactive: growth inhibition [1] 6.12% | growth inhibition [2] 8.44% | viability increase [3] -0.56% | viability [4] 102% | viability [5] 94.8% | inhibition [6] 2.55% | RAM network inhibition [7] 0.66%

CC(=O)NC(CCS(C)(=O)=O)C(=O)Nc1ccc(Cl)c(Cl)c1 (configuration not stated)
inactive: growth inhibition [1] -4.26% | growth inhibition [2] -6.39% | viability increase [3] -1.98% | viability [4] 96.9% | viability [5] 89.6% | inhibition [6] 1.11% | RAM network inhibition [7] 1.53%

COCCN1C(=O)c2ccccc2C(C(=O)NCCN(C)C)C1c1ccc(F)cc1 (configuration not stated)
inactive: growth inhibition [1] -15% | growth inhibition [2] -19.9% | viability increase [3] -1.59% | viability [4] 92.1% | viability [5] 98.4% | inhibition [6] 1.89% | RAM network inhibition [7] 2.13%

Oc1c(C(c2ccc(F)cc2)N2CCc3ccccc3C2)sc2ncnn12 (configuration not stated)
inactive: growth inhibition [1] -5.9% | growth inhibition [2] -6.98% | viability increase [3] 4.08% | viability [4] 103% | viability [5] 91.7% | inhibition [6] 2.67% | RAM network inhibition [7] 3.09%

Cc1onc(-c2ccccc2)c1C(=O)Nc1sc2c(c1C#N)CCC2
inactive: growth inhibition [1] 3.88% | growth inhibition [2] 4.25% | viability increase [3] -4.93% | viability [4] 59.7% | viability [5] 54.3% | inhibition [6] 1.58% | RAM network inhibition [7] 0.09%

CCOC(=O)N1CCN(C(c2ccc(C(C)C)cc2)c2sc3nc(C)nn3c2O)CC1 (configuration not stated)
inactive: growth inhibition [1] -1.48% | growth inhibition [2] -10.5% | viability increase [3] 2.48% | viability [4] 102% | viability [5] 91% | inhibition [6] 0.2% | RAM network inhibition [7] 0.93%

COc1ccc(-c2cn3c(C)c(C(=O)N4CCN(c5ccccc5)CC4)sc3n2)cc1
inactive: growth inhibition [1] -0.58% | growth inhibition [2] -13.6% | viability increase [3] -1.3% | viability [4] 101% | viability [5] 95.6% | inhibition [6] 1.88% | RAM network inhibition [7] 0.88%

CCCc1nnc(SCC(=O)O)n1/N=C/c1ccc2c(c1)OCO2
inactive: growth inhibition [1] 8.88% | growth inhibition [2] 34.1% | viability increase [3] -2.31% | viability [4] 102% | viability [5] 101% | inhibition [6] 0.54% | RAM network inhibition [7] 0.41%

CCC1CCCCN1C(=O)CSc1nc2c(cnn2-c2ccc(C)cc2)c(=O)[nH]1 (configuration not stated)
inactive: growth inhibition [1] -3.04% | growth inhibition [2] -5.33% | viability increase [3] -3.73% | viability [4] 97.2% | viability [5] 87.1% | inhibition [6] 1.71% | RAM network inhibition [7] 6.97%

C/C(=C\C(=O)c1ccc(C)cc1)Nc1cccc(O)c1
inactive: growth inhibition [1] 4.13% | growth inhibition [2] -2.96% | viability increase [3] -4.74% | viability [4] 99.2% | viability [5] 92.8% | inhibition [6] 2.13% | RAM network inhibition [7] -0.26%

CCOC(=O)c1ccc(NC(=O)c2nn(C)cc2Br)cc1
inactive: growth inhibition [1] -7.53% | growth inhibition [2] -10.1% | viability increase [3] -1.34% | viability [4] 101% | viability [5] 105% | inhibition [6] 0.925% | RAM network inhibition [7] 6.88%

CC(C)(C)n1nc2c(c1NC(=O)Cc1ccc(F)cc1)CSC2
inactive: growth inhibition [1] 1.52% | growth inhibition [2] -7.53% | viability increase [3] -0.87% | viability [4] 94% | viability [5] 88.2% | inhibition [6] 2.36% | RAM network inhibition [7] 5.41%

Brc1ccccc1Cn1c(-c2cncs2)nc2ccccc21
inactive: growth inhibition [1] -8.58% | growth inhibition [2] 25.2% | viability increase [3] -3.44% | viability [4] 79.2% | viability [5] 73.9% | inhibition [6] 0.68% | RAM network inhibition [7] 3.2%

CCOc1cccc2sc(NC(=O)c3ccc(Br)s3)nc12
inactive: growth inhibition [1] -25.6% | growth inhibition [2] -9.82% | viability increase [3] -3.55% | viability [4] 65.4% | viability [5] 58% | inhibition [6] 2.42% | RAM network inhibition [7] 4.63%

COc1ccc(C(=O)NCCn2ccc3ccccc32)cc1OC
inactive: growth inhibition [1] -9.53% | growth inhibition [2] -16.1% | viability increase [3] -3.48% | viability [4] 99.7% | viability [5] 81.9% | inhibition [6] 1.91% | RAM network inhibition [7] 2.68%

CC(=O)Nc1c2c(nn1-c1cccc(Cl)c1)CS(=O)C2 (configuration not stated)
inactive: growth inhibition [1] 3.89% | growth inhibition [2] -5.49% | viability increase [3] -0.33% | viability [4] 94.1% | viability [5] 100% | inhibition [6] 1.38% | RAM network inhibition [7] 0.11%

CCc1ccc(C(=O)NCc2cccs2)s1
inactive: growth inhibition [1] -5.71% | growth inhibition [2] 4.03% | viability increase [3] 1.53% | viability [4] 104% | viability [5] 97.1% | inhibition [6] 0.715% | RAM network inhibition [7] -1.7%

O=C(Nc1ccc(Oc2ccccc2)cc1)c1cnc2n(c1=O)CCS2
inactive: growth inhibition [1] -16.5% | growth inhibition [2] -12.6% | viability increase [3] 5.46% | viability [4] 68.8% | viability [5] 65.9% | inhibition [6] 3.62% | RAM network inhibition [7] 8.2%

CCOc1ccc(N(CC(=O)OC)S(=O)(=O)c2c(C)noc2C)cc1
inactive: growth inhibition [1] 3.84% | growth inhibition [2] -0.545% | viability increase [3] -1.21% | viability [4] 87.4% | viability [5] 95.1% | inhibition [6] -0.69% | RAM network inhibition [7] -0.31%

Cc1cc(N2CCN(C(c3ccccc3)c3ccc(Cl)cc3)CC2)n2ncnc2n1 (configuration not stated)
inactive: growth inhibition [1] -1.52% | growth inhibition [2] 7.98% | viability increase [3] -4.33% | viability [4] 66.1% | viability [5] 63.2% | inhibition [6] 0.13% | RAM network inhibition [7] 3.39%

CN(C)S(=O)(=O)c1ccc2c(c1)c(=O)c(C(=O)N1CCN(c3ccccn3)CC1)cn2C
inactive: growth inhibition [1] -5.42% | growth inhibition [2] 5.45% | viability increase [3] 1.06% | viability [4] 97.9% | viability [5] 104% | inhibition [6] 0.415% | RAM network inhibition [7] 4.54%
